# Assay results as given in ChEMBL document CHEMBL4052686, “Synthesis and antibacterial activity of 5-methylphenanthridium derivatives as FtsZ inhibitors” (2017).
# Calls of active or inactive are those of the source. No cut-off for these calls is given here.
# Columns and labels:
# [1] = test system: Staphylococcus epidermidis; experiment: Antibacterial activity against penicillin-resistant Staphylococcus epidermidis clinical isolates incubated for 24 hrs by tube-dilution method; type: functional
# Staphylococcus aureus [2] = experiment: Antibacterial activity against penicillin-resistant Staphylococcus aureus clinical isolates incubated for 24 hrs by tube-dilution method; type: functional
# Staphylococcus aureus [3] = experiment: Antibacterial activity against penicillin-susceptible Staphylococcus aureus ATCC 25923 incubated for 24 hrs by tube-dilution method; type: functional; conditions: ATCC 25923, 24 h
# How it was run: (§1)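 MIC by tube dilution per NCCLS; B. subtilis ATCC9372, E. coli ATCC25922, P. aeruginosa ATCC27853 and S. aureus ATCC25923 are penicillin-susceptible strains.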
# Bacillus subtilis [4] = experiment: Inhibition of FtsZ in penicillin-susceptible Bacillus subtilis ATCC 9372 assessed as lowest drug concentration causing inhibition of cell division incubated for 5 hrs by phase-contrast light microscopy
# How it was run: (§2)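 Cell division inhibition judged from bacterial cell morphology under phase-contrast light microscopy, scored as lowest concentration altering division; penicillin-susceptible strains B. subtilis ATCC9372, E. coli ATCC25922, P. aeruginosa ATCC27853, S. aureus ATCC25923.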
# Escherichia coli [5] = experiment: Antibacterial activity against penicillin-susceptible Escherichia coli ATCC 25922 incubated for 24 hrs by tube-dilution method; type: functional; conditions: ATCC 25922, 24 h; how it was run: as §1
# Escherichia coli [6] = experiment: Inhibition of FtsZ in penicillin-susceptible Escherichia coli ATCC 25922 assessed as lowest drug concentration causing inhibition of cell division incubated for 5 hrs by phase-contrast light microscopy; how it was run: as §2
# Streptococcus pyogenes [7] = experiment: Antibacterial activity against penicillin-susceptible Streptococcus pyogenes clinical isolates incubated for 24 hrs by tube-dilution method; type: functional
# Staphylococcus aureus [8] = experiment: Antibacterial activity against […] Staphylococcus aureus ATCC 29213 incubated for 24 hrs by tube-dilution method; type: functional; conditions: ATCC 29213, 24 h
# How it was run: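 Broth tube-dilution MIC run as NCCLS recommends, against the […] S. aureus strain ATCC29213.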
# Bacillus subtilis [9] = experiment: Antibacterial activity against penicillin-susceptible Bacillus subtilis ATCC 9372 incubated for 24 hrs by tube-dilution method; type: functional; conditions: ATCC 9372, 24 h; how it was run: as §1
# Streptococcus pyogenes [10] = experiment: Antibacterial activity against penicillin-resistant Streptococcus pyogenes clinical isolates incubated for 24 hrs by tube-dilution method; type: functional
# Pseudomonas aeruginosa [11] = experiment: Inhibition of FtsZ in penicillin-susceptible Pseudomonas aeruginosa ATCC 27853 assessed as lowest drug concentration causing inhibition of cell division incubated for 5 hrs by phase-contrast light microscopy; how it was run: as §2
# Pseudomonas aeruginosa [12] = experiment: Antibacterial activity against penicillin-susceptible Pseudomonas aeruginosa ATCC 27853 incubated for 24 hrs by tube-dilution method; type: functional; conditions: ATCC 27853, 24 h; how it was run: as §1
# Staphylococcus aureus [13] = experiment: Inhibition of FtsZ in penicillin-susceptible Staphylococcus aureus ATCC 25923 assessed as lowest drug concentration causing inhibition of cell division incubated for 5 hrs by phase-contrast light microscopy; how it was run: as §2
# Sus scrofa = species on record: Sus scrofa; experiment: Induction of porcine tubulin polymerisation at 2 times MIC for penicillin-resistant Staphylococcus aureus by fluorescence microscopy
# How it was run: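 Polymerisation of mammalian tubulin measured with a commercial tubulin assay kit, read by fluorescence of the kit reporter, with paclitaxel as the positive control for enhanced polymerisation.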
# Bacillus subtilis [14] = experiment: Potency index, ratio of MIC for oxacillin sodium to MIC for test compound against penicillin-susceptible Bacillus subtilis ATCC 9372 incubated for 24 hrs by tube-dilution method; type: functional
# Bacillus subtilis [15] = experiment: Potency index, ratio of MIC for ciprofloxaxin to MIC for test compound against penicillin-susceptible Bacillus subtilis ATCC 9372 incubated for 24 hrs by tube-dilution method; type: functional
# Streptococcus pyogenes [16] = experiment: Potency index, ratio of MIC for oxacillin sodium to MIC for test compound against penicillin-susceptible Streptococcus pyogenes clinical isolates incubated for 24 hrs by tube-dilution method; type: functional
# Bacillus subtilis [17] = experiment: Potency index, ratio of MIC for sanguinarine to MIC for test compound against penicillin-susceptible Bacillus subtilis ATCC 9372 incubated for 24 hrs by tube-dilution method; type: functional
# Bacillus subtilis [18] = experiment: Potency index, ratio of MIC for curcumin to MIC for test compound against penicillin-susceptible Bacillus subtilis ATCC 9372 incubated for 24 hrs by tube-dilution method; type: functional
# Streptococcus pyogenes [19] = experiment: Potency index, ratio of MIC for sanguinarine to MIC for test compound against penicillin-susceptible Streptococcus pyogenes clinical isolates incubated for 24 hrs by tube-dilution method; type: functional
smiles,measurement,setting,value
C[n+]1cc2c3c(ccc2c2ccc4cc5c(cc4c21)OCO5)OCO3,MIC,[1],64 µg/mL
same,MIC,Staphylococcus aureus [2],4 µg/mL
same,MIC,Staphylococcus aureus [3],8 µg/mL
same,MIC,Bacillus subtilis [4],8 µg/mL
same,MIC,Escherichia coli [5],> 128 µg/mL
same,MIC,Escherichia coli [6],> 128 µg/mL
same,MIC,Streptococcus pyogenes [7],8 µg/mL
same,MIC,Staphylococcus aureus [8],8 µg/mL
same,MIC,Bacillus subtilis [9],8 µg/mL
same,MIC,Streptococcus pyogenes [10],8 µg/mL
same,MIC,Pseudomonas aeruginosa [11],> 128 µg/mL
same,MIC,Pseudomonas aeruginosa [12],> 128 µg/mL
same,MIC,Staphylococcus aureus [13],8 µg/mL
Cc1onc(-c2ccccc2)c1C(=O)N[C@@H]1C(=O)N2[C@@H]1SC(C)(C)[C@@H]2C(=O)[O-].[Na+],MIC,[1],8 µg/mL
same,MIC,Staphylococcus aureus [2],> 128 µg/mL
same,MIC,Staphylococcus aureus [3],8 µg/mL
same,MIC,Escherichia coli [5],128 µg/mL
same,MIC,Streptococcus pyogenes [7],1 µg/mL
same,MIC,Staphylococcus aureus [8],128 µg/mL
same,MIC,Bacillus subtilis [9],8 µg/mL
same,MIC,Streptococcus pyogenes [10],2 µg/mL
same,MIC,Pseudomonas aeruginosa [12],128 µg/mL
C[n+]1cc2ccccc2c2cc(F)ccc21.[Cl-],MIC,[1],> 128 µg/mL
same,MIC,Staphylococcus aureus [2],32 µg/mL
same,MIC,Staphylococcus aureus [3],> 128 µg/mL
same,MIC,Bacillus subtilis [4],16 µg/mL
same,MIC,Escherichia coli [5],> 128 µg/mL
same,MIC,Escherichia coli [6],> 128 µg/mL
same,MIC,Streptococcus pyogenes [7],32 µg/mL
same,MIC,Staphylococcus aureus [8],> 128 µg/mL
same,MIC,Bacillus subtilis [9],16 µg/mL
same,MIC,Streptococcus pyogenes [10],32 µg/mL
same,Activity,Sus scrofa,inactive
same,MIC,Pseudomonas aeruginosa [11],128 µg/mL
same,MIC,Pseudomonas aeruginosa [12],128 µg/mL
same,MIC,Staphylococcus aureus [13],> 128 µg/mL
CSc1ccc2c(c1)c1ccccc1c[n+]2C.[Cl-],MIC,[1],> 128 µg/mL
same,MIC,Staphylococcus aureus [2],32 µg/mL
same,MIC,Staphylococcus aureus [3],128 µg/mL
same,MIC,Bacillus subtilis [4],8 µg/mL
same,MIC,Escherichia coli [5],> 128 µg/mL
same,MIC,Escherichia coli [6],128 µg/mL
same,MIC,Streptococcus pyogenes [7],32 µg/mL
same,MIC,Staphylococcus aureus [8],> 128 µg/mL
same,MIC,Bacillus subtilis [9],8 µg/mL
same,MIC,Streptococcus pyogenes [10],32 µg/mL
same,Activity,Sus scrofa,inactive
same,MIC,Pseudomonas aeruginosa [11],> 128 µg/mL
same,MIC,Pseudomonas aeruginosa [12],> 128 µg/mL
same,MIC,Staphylococcus aureus [13],128 µg/mL
Cc1ccc2c(c1)c1ccccc1c[n+]2C.[Cl-],MIC,[1],128 µg/mL
same,MIC,Staphylococcus aureus [2],4 µg/mL
same,MIC,Staphylococcus aureus [3],64 µg/mL
same,MIC,Bacillus subtilis [4],4 µg/mL
same,MIC,Escherichia coli [5],> 128 µg/mL
same,MIC,Escherichia coli [6],> 128 µg/mL
same,MIC,Streptococcus pyogenes [7],4 µg/mL
same,Ratio,Bacillus subtilis [14],2
same,MIC,Staphylococcus aureus [8],128 µg/mL
same,MIC,Bacillus subtilis [9],4 µg/mL
same,MIC,Streptococcus pyogenes [10],8 µg/mL
same,Activity,Sus scrofa,inactive
same,Ratio,Bacillus subtilis [15],2
same,Ratio,Streptococcus pyogenes [16],4
same,MIC,Pseudomonas aeruginosa [11],> 128 µg/mL
same,MIC,Pseudomonas aeruginosa [12],> 128 µg/mL
same,Ratio,Bacillus subtilis [17],2
same,Ratio,Bacillus subtilis [18],8
same,Ratio,Streptococcus pyogenes [19],2
same,MIC,Staphylococcus aureus [13],32 µg/mL
C[n+]1cc2ccccc2c2cc(C(F)(F)F)ccc21.[Cl-],MIC,[1],128 µg/mL
same,MIC,Staphylococcus aureus [2],128 µg/mL
same,MIC,Staphylococcus aureus [3],128 µg/mL
same,MIC,Bacillus subtilis [4],64 µg/mL
same,MIC,Escherichia coli [5],> 128 µg/mL
same,MIC,Escherichia coli [6],> 128 µg/mL
same,MIC,Streptococcus pyogenes [7],128 µg/mL
same,MIC,Staphylococcus aureus [8],> 128 µg/mL
same,MIC,Bacillus subtilis [9],128 µg/mL
same,MIC,Streptococcus pyogenes [10],128 µg/mL
same,Activity,Sus scrofa,inactive
same,MIC,Pseudomonas aeruginosa [11],> 128 µg/mL
same,MIC,Pseudomonas aeruginosa [12],> 128 µg/mL
same,MIC,Staphylococcus aureus [13],128 µg/mL
Cc1cc(C)c2c(c1)c1ccccc1c[n+]2C.[Cl-],MIC,[1],128 µg/mL
same,MIC,Staphylococcus aureus [2],4 µg/mL
same,MIC,Staphylococcus aureus [3],64 µg/mL
same,MIC,Bacillus subtilis [4],2 µg/mL
same,MIC,Escherichia coli [5],> 128 µg/mL
same,MIC,Escherichia coli [6],> 128 µg/mL
same,MIC,Streptococcus pyogenes [7],4 µg/mL
same,Ratio,Bacillus subtilis [14],2
same,MIC,Staphylococcus aureus [8],32 µg/mL
same,MIC,Bacillus subtilis [9],4 µg/mL
same,MIC,Streptococcus pyogenes [10],8 µg/mL
same,Activity,Sus scrofa,inactive
same,Ratio,Bacillus subtilis [15],2
same,Ratio,Streptococcus pyogenes [16],4
same,MIC,Pseudomonas aeruginosa [11],128 µg/mL
same,MIC,Pseudomonas aeruginosa [12],> 128 µg/mL
same,Ratio,Bacillus subtilis [17],2
same,Ratio,Bacillus subtilis [18],8
same,Ratio,Streptococcus pyogenes [19],2
same,MIC,Staphylococcus aureus [13],64 µg/mL
COc1cccc2c3ccccc3c[n+](C)c12.[Cl-],MIC,[1],128 µg/mL
same,MIC,Staphylococcus aureus [2],16 µg/mL
same,MIC,Staphylococcus aureus [3],> 128 µg/mL
same,MIC,Bacillus subtilis [4],8 µg/mL
same,MIC,Escherichia coli [5],> 128 µg/mL
same,MIC,Escherichia coli [6],> 128 µg/mL
same,MIC,Streptococcus pyogenes [7],16 µg/mL
same,MIC,Staphylococcus aureus [8],> 128 µg/mL
same,MIC,Bacillus subtilis [9],8 µg/mL
same,MIC,Streptococcus pyogenes [10],16 µg/mL
same,Activity,Sus scrofa,inactive
same,MIC,Pseudomonas aeruginosa [11],> 128 µg/mL
same,MIC,Pseudomonas aeruginosa [12],> 128 µg/mL
same,MIC,Staphylococcus aureus [13],> 128 µg/mL
